ChEMBL document CHEMBL4513216, “Probing the Open Global Health Chemical Diversity Library for Multistage-Active Starting Points for Next-Generation Antimalarials” (ACS Infect Dis, 2020)

Assay: Toxicity liver stage against HepG2, at 10uM
Assay type: cell-based
Parameters: test concentration 10 uM, cell line HepG2-A16-CD81EGFP
Settings: human, HepG2-A16-CD81EGFP cells; read-out: INHIBITION
Method in brief: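 Uninfected HepG2-A16-CD81EGFP cells, 3 × 10^3 per well, 1536-well, plated on prespotted compound at 10 μM final, parasite-free screening media added to match infected plates; puromycin 10 μM positive, DMSO 0.5% negative; run in parallel with 48 h PbLuc assay at 37 °C, 5% CO2; viability by CellTiter-Glo luminescence, normalized to controls.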

| SMILES | cytotoxicity at 10 µM [%] |
| --- | --- |
| CC(C)c1nc(C2CCCN(C(=O)c3ccc4[nH]cnc4c3)C2)no1 (centres undefined) | -3.87 |
| COC(=O)N1CCC2(CC1)CC(c1ccccc1)CN(C)C2 (centres undefined) | 2.09 |
| Fc1ccc(C2CN(c3ncnc4[nH]ncc34)CCO2)cc1 (centres undefined) | 27.1 |
| CC1=CC[C@@H]2CN(C(=O)c3ccc(-c4cc[nH]n4)cc3)C[C@@H]2C1 | 5.15 |
| N#Cc1cnc(NCc2ccc(C(=O)NC3CC3)cc2)c(Cl)c1 | -0.18 |
| O=C(O)c1cc(-c2cncnc2)cc(S(=O)(=O)N2CCCCCC2)c1 | 5.38 |
| CN1CCCC1c1ccnc(C(=O)N(C)C2CCCCC2)c1 (centres undefined) | -21.5 |
| CC(C)Oc1ccc2c(NC(=O)[C@H](C)O)nn(CC(F)(F)F)c2c1 | -4.87 |
| CNc1cncc(C2CCN(C(=O)c3coc(C)n3)CC2)n1 | 0.109 |
| Cc1nc(C(C)C)sc1C(=O)NCCn1nc2ccccn2c1=O | -12 |
| CCn1c(C2CCCN(Cc3ccc4ccccc4n3)C2)nn(C)c1=O (centres undefined) | 0.687 |
| O=C(NCCN1CCCCC1CO)c1cc(-c2ccccc2)on1 (centres undefined) | -5.53 |
| CNC(=O)[C@H]1C[C@@H]2CCN(CCc3ccccc3)C[C@@H]2O1 | -81.7 |
| O=C(C[C@@H]1COC[C@H]2CN(Cc3ccc(F)cc3)C[C@@H]12)N1CCCCO1 | -2.26 |
| Brc1cc(CNCc2nnc3n2CCC3)cs1 | -6.22 |
| CCc1nsc(N2CCN(C(=O)c3ccnc(N(C)C)c3)CC2)n1 | -2.48 |
| Cc1ccc(CN2Cc3nnn(C)c3C(COCCN(C)C)C2)s1 (centres undefined) | -7.25 |
| COCc1noc(-c2nn(-c3ccc(F)cc3)c3c2CCC3)n1 | 2.87 |
| CSC1(CNc2ccc(Br)cn2)CCOCC1 | -9.99 |
| Cc1nccn1CCC1CCCCN1Cc1ccc2c(c1)OCCO2 (centres undefined) | -7.63 |
| Cc1cc(CN2CCN(c3ccc4nncn4n3)CC2)no1 | -4.6 |
| Cc1nnc(NCC(c2ccco2)N2CCCCC2)c(C#N)c1C (centres undefined) | -5.23 |

| SMILES | cytotoxicity at 10 µM [%] |
| --- | --- |
| CC(NC(=O)Cn1cccn1)c1cccnc1 (centres undefined) | 15.9 |
| O=C(O)CC1COCCN1Cc1ccccc1OCCc1ccccc1 (centres undefined) | 2.4 |
| CCC(CC)(CNC(=O)OC(C)(C)C)NC(=O)c1cnccn1 | -8.56 |
| O=C(C1CCCC1)N1CCC(c2n[nH]c3nccnc23)CC1 | 0.165 |
| Cc1nnc2n1CCN(C(=O)COCCOc1ccccc1)C2 | 0.529 |
| CCn1c(CN(C)C)nnc1C1CCN(c2nccc(NC)n2)CC1 | 7.36 |
| Cc1ccc(C(=O)N2CCCC(Cn3cc(C(C)(C)N)nn3)C2)s1 (centres undefined) | -19.1 |
| Cc1cccc(CN2CCOC(C)(C(=O)N3CCOCC3)C2)n1 (centres undefined) | -9.19 |
| CN(Cc1cccnc1)C1CC2(CCN(C(=O)c3cscn3)CC2)C1 | 1.02 |
| CC(C)NC(=O)c1nnn(-c2cccc(F)c2)c1C1CC1 | -0.0198 |
| CN1CCCN(C[C@@H]2CN(C(=O)CCC3CCCC3)C[C@@H]2CO)CC1 | -20.6 |
| Cn1nnc2c1CCN(C(=O)CC1CC1)C2COCCN1CCCC1 (centres undefined) | 17.4 |
| COc1ccccc1N1CCN(c2nc(N)nc3[nH]cnc23)CC1 | 2.77 |
| Cc1ccccc1C(NC(=O)NCC1(O)CCC1)C1CC1 (centres undefined) | -3.03 |
| Cn1ccnc1CN1CCN(CC(O)c2cc(F)ccc2F)CC1 (centres undefined) | -13.8 |
| Cc1cc(C)cc(-c2ccc(CC3(C(=O)O)CCOCC3)cc2)c1 | 4.81 |
| Clc1cccc(N2CCC(NCc3cc[nH]n3)C2)c1 (centres undefined) | 4.01 |
| CN1Cc2ccccc2CC2(CCN(Cc3nccn3C)CC2)C1=O | 7.81 |
| CCN1C(=O)CO[C@@H]2CN(C(=O)C3CCOCC3)C[C@H]21 | -78.2 |
| Cc1cc(-c2cc(N)c(=O)n(CC(=O)NC3CCCC3)n2)c(C)o1 | 4.39 |
| CCC(CO)N(Cc1ccsc1)Cc1cccc(O)c1 (centres undefined) | 0.616 |
| CC(NCc1ccsc1)c1ccc(OCc2nccn2C)cc1 (centres undefined) | -6.37 |

| SMILES | cytotoxicity at 10 µM [%] |
| --- | --- |
| CC(C)Oc1ccc(CNC(=O)c2cc(C(N)=O)cs2)cc1F | 12.6 |
| Cc1nc(C)n(CC2CCCN2Cc2cn3cc(Cl)ccc3n2)n1 (centres undefined) | -16.7 |
| Cc1ccc(CC(=O)N2CCOC(c3ncc(CN(C)C)[nH]3)C2)s1 (centres undefined) | -3.47 |
| CCOc1c(Br)cc(CNCCc2nnc3n2CCCCC3)cc1OC | -59.6 |
| O=C(C1CC1)N1CCC2(CC1)CNCCO2 | -2.82 |
| CCc1nc(CN(C)C2CCN(Cc3nc(C4CC4)no3)C2)no1 (centres undefined) | 14.9 |
| c1nc2c(c(-c3ccsc3)n1)CCN(Cc1ccoc1)CC2 | -11.4 |
| CN1C(=O)CCc2cc(NC(=O)C3CCCC3)ccc21 | -9.79 |
| Cc1c(-c2ccccc2)ncn1CC(c1cccnc1)N1CCOCC1 (centres undefined) | 2.11 |
| COc1ccccc1N1CCN(C(=O)Cn2nc(C)c(Cl)c2C)CC1 | 0.808 |
| CC(C)c1nc(CC(=O)Nc2nc(CN3CCCCCC3)cs2)cs1 | 6.02 |
| O=C(NCCc1cc(F)ccc1F)NC(CO)c1ccccc1 (centres undefined) | 8.78 |
| CC1CCCN(CCNC(=O)c2ccn(-c3ccc(F)cc3)n2)C1 (centres undefined) | -0.734 |
| COC(=O)c1ccc(N2CCN(C(=O)c3cnn(C)c3)C(C)C2)cc1 (centres undefined) | -11.5 |
| Cc1ncccc1C(=O)Nc1cccc(C[S+](C)[O-])c1C (centres undefined) | 4.08 |
| CC(C)(C)OC(=O)NCCNC(=O)c1ccc(-c2ccco2)[nH]c1=O | -13.1 |
| Cc1nc(CN2CCCC(NCc3ccc4c(c3)CCO4)C2)no1 (centres undefined) | -3.61 |
| COc1ccccc1CN1CCC2(CCC(C(=O)N(C)C)O2)CC1 (centres undefined) | 0.493 |
| CCC[C@@H]1CN(C(=O)c2cnc3ccccc3c2)C[C@H]1NS(C)(=O)=O | -11.1 |
| CN(C)C(=O)CN1CCC2(CCN(C(=O)N(C)C)CC2)C1=O | 0.611 |
| COCCCNC(=O)CN(C)C(=O)CN(C)c1ccc(C#N)cn1 | -6.08 |
| CC(=O)N1C[C@H]2CCCN(S(=O)(=O)c3ccc(Cl)s3)[C@H]2C1 | -2.32 |

| SMILES | cytotoxicity at 10 µM [%] |
| --- | --- |
| CC(C)c1nc2n(n1)CC(NCc1nnc(C3CC3)o1)CC2 (centres undefined) | -11.6 |
| CC(NC(=O)CN1CCN(c2ccncc2Cl)CC1)c1ccco1 (centres undefined) | -6.02 |
| Cc1nc(C)n(CC2CN(CC(=O)Nc3cccnc3)CCO2)n1 (centres undefined) | -12 |
| Cn1ccnc1CN1CCOC(C)(C(=O)N2CCOCC2)C1 (centres undefined) | 1.27 |
| Nc1ncc(-c2csc(NC(=O)C[C@H]3COCCN3)n2)cn1 | -2.83 |
| CCn1nc(C)c2nc(C(C)C)nc(NCCCn3ccnc3)c21 | 10.8 |
| CN(Cc1cscn1)C1CCCN(c2cccnn2)C1 (centres undefined) | -3.69 |
| CN(Cc1nnc(C2CC2)n1C)C1CCN(CCc2ccccc2)C1 (centres undefined) | 2.03 |
| Cc1ccc(-n2c(C)nnc2SCC(O)COCc2ccco2)cc1 (centres undefined) | -11.6 |
| CS(=O)(=O)N1CCOCC12CCN(c1nncs1)CC2 | 6.74 |
| CNC(=O)CS(=O)(=O)NC1CCC(C)CC1 (centres undefined) | -8.18 |
| Cc1ccc(S(=O)(=O)N2C[C@H]3C[C@H](NC(=O)c4cc(C)no4)[C@H]3C2)cc1 | -11.2 |
| Cc1nn(C)c(Cl)c1C1CCCN1Cc1nnc(C2CC2)o1 (centres undefined) | -6.18 |
| CNc1nc(C2CCCN(C(=O)C(C)C)C2)nc2c1CN(C)CC2 (centres undefined) | -16.3 |
| O=C(NCc1ccc(F)cc1F)C(c1cccnc1)N1CCOCC1 (centres undefined) | -4.89 |
| CC(=O)N1CCCc2sc(C(=O)Nc3ccc(C)nc3)nc21 | 7.46 |
| CN(CCc1ccccn1)C(=O)CCC1CCCN(c2ncccn2)C1 (centres undefined) | 1.64 |
| COc1ccc(-n2cc(CNC(=O)c3ccc[nH]3)nn2)cc1 | -10.9 |
| O=C(Cn1cc(I)cn1)N1CCc2ccccc2C1 | 11.2 |
| Cc1cccc2[nH]c(C3CCN(C(=O)c4c[nH]c(=O)[nH]c4=O)CC3)nc12 | 8.59 |
| Cc1cccc2c(CCNC(=O)NCCC[S+](C)[O-])c[nH]c12 (centres undefined) | -25.4 |
| Cc1ccc2c(c1)cc(CN1CC[C@](C)(O)[C@H](C)C1)n2C | 0.379 |

| SMILES | cytotoxicity at 10 µM [%] |
| --- | --- |
| Cc1noc(C2CCCCN2C(=O)NCc2ccco2)n1 (centres undefined) | 0.986 |
| CC(C)=CCN1C[C@@H]2CC[C@H]1CN(C(=O)Cc1c(C)[nH]c(C)nc1=O)C2 | 2.48 |
| Cc1[nH]ncc1C(=O)N1CCN(CC(O)C(C)(C)C)CC1 (centres undefined) | -0.00964 |
| CCOC(=O)c1ccc(N2CCN(Cc3c(C)nn(C)c3Cl)CC2)nc1 | 20.5 |
| O=C(O)c1ccc(=O)n(CC(c2ccc(Cl)cc2)N2CCOCC2)c1 (centres undefined) | 2.91 |
| CC(C)N(Cc1cnn(C)c1)C(=O)c1ccnc(N(C)C)c1 | 10.6 |
| Cc1cc(C2CCC2)nc(N2CCN(Cc3nccn3C)CC2)n1 | -6.86 |
| O=C(NC[C@H]1OC[C@@H]2CN(Cc3ccco3)CC[C@@H]21)c1cscn1 | -145 |
| N#Cc1cccnc1N1CCCN(C(=O)CCn2cncn2)CC1 | 0.111 |
| COCC(c1ccccn1)N(C)C(=O)c1cc(-c2ccc(O)cc2)n[nH]1 (centres undefined) | -4.07 |
| CCN(C(=O)NCc1ccccc1OC(F)F)C(C)c1cccnc1 (centres undefined) | -2.28 |
| Cc1cc(C)n(C2CCN(Cc3nc4ccccc4n3C)CC2)n1 | 1.64 |
| Cc1ccc(-c2nc(CC(=O)NCC(C)N3CCOCC3)cs2)o1 (centres undefined) | -47.5 |
| COc1cc(N2CC[C@@H](O)[C@@H]2Cc2ccccc2)ncn1 | -52.1 |
| CCc1nc(CN2CCN(C(=O)c3cnccn3)CC2)cs1 | -8.92 |
| C[C@@H]1CCC[C@H](C)N1CC(=O)N1CCc2[nH]c(-c3ccccc3)nc2C1 | 4.02 |
| CCc1c(C(=O)NCC(=O)OCC2CC2)cnn1-c1ccc(C)cc1 | -3.81 |
| NC(=O)CS(=O)(=O)Cc1ccc(OCc2ccc(F)cc2)cc1 | 4.93 |
| COCCN(Cc1ccccc1)Cc1csc(-c2ncccn2)n1 | 3.78 |
| COc1ccc(C[C@H]2CNCC[C@@H]2OC)cc1 | 3.11 |
| Cc1nn(C)c2nc(NCCN3CCCC(C(N)=O)C3)sc12 (centres undefined) | 0.739 |
